# According to ChEMBL document CHEMBL4354800, “Amphiphilic nebramine-based hybrids Rescue legacy antibiotics from intrinsic resistance in multidrug-resistant Gram-negative bacilli” (Eur J Med Chem, 2019):
# Calls of active or inactive are those of the source. The rule behind the calls is not given here.
# Assays:
# [1] = system: Pseudomonas aeruginosa; test: Potentiation of rifampicin-induced antimicrobial activity against MDR/XDR Pseudomonas aeruginosa isolate PA264-104354 harboring GyrA Thr83Ile mutant assessed as rifampicin MIC50 incubated for 18 hrs by broth microdilution method (reference value: 8 microg/ml); type: functional; conditions: isolate PA264-104354, 18 h
# [2] = system: Pseudomonas aeruginosa; test: Potentiation of rifampicin-induced antibacterial activity against MDR/XDR Pseudomonas aeruginosa isolate 101243 devoid of GyrA T83I mutant assessed as fold reduction in rifampicin MIC at 7.5 uM incubated for 18 hrs by broth microdilution method; type: functional
# In short: (§1)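 CLSI broth microdilution. Overnight cultures were set to 0.5 McFarland in saline, diluted 1:50 in Mueller-Hinton broth to a final 5 × 10^5 CFU/mL, and incubated 18 h at 37 °C against 2-fold antibiotic dilutions. A fixed adjuvant level was present throughout. MIC = lowest concentration with no visible turbidity, confirmed at 590 nm. Potentiation = fold drop in antibiotic MIC versus antibiotic alone.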
# [3] = system: Pseudomonas aeruginosa; test: Potentiation of rifampicin-induced antibacterial activity against MDR/XDR Pseudomonas aeruginosa isolate 101885 harboring GyrA T83I mutant assessed as fold reduction in rifampicin MIC at 7.5 uM incubated for 18 hrs by broth microdilution method; type: functional; in short: as §1
# [4] = system: Acinetobacter baumannii; test: Synergistic antibacterial activity against multidrug-resistant Acinetobacter baumannii AB031 assessed as fractional inhibitory concentration index in presence of minocycline incubated for 18 hrs by broth dilution method; type: functional
# [5] = system: Acinetobacter baumannii; test: Synergistic antibacterial activity against multidrug-resistant Acinetobacter baumannii AB027 assessed as fractional inhibitory concentration index in presence of rifampicin incubated for 18 hrs by broth dilution method; type: functional
# [6] = system: Pseudomonas aeruginosa; test: Potentiation of ciprofloxacin-induced antibacterial activity against MDR/XDR Pseudomonas aeruginosa isolate PA262-101856 harboring GyrA T83I mutant assessed as fold reduction in ciprofloxacin MIC at 7.5 uM incubated for 18 hrs by broth microdilution method; type: functional
# [7] = system: Acinetobacter baumannii; test: Synergistic antibacterial activity against multidrug-resistant Acinetobacter baumannii 110193 assessed as fractional inhibitory concentration index in presence of minocycline incubated for 18 hrs by broth dilution method; type: functional
# [8] = system: Acinetobacter baumannii; test: Synergistic antibacterial activity against multidrug-resistant Acinetobacter baumannii 110193 assessed as fractional inhibitory concentration index in presence of rifampicin incubated for 18 hrs by broth dilution method; type: functional
# [9] = system: Pseudomonas aeruginosa; test: Potentiation of rifampicin-induced antibacterial activity against wild type Pseudomonas aeruginosa PAO1 assessed as fold reduction in rifampicin MIC at 4.1 uM incubated for 18 hrs by broth microdilution method; type: functional; in short: as §1
# [10] = system: Pseudomonas aeruginosa; test: Potentiation of rifampicin-induced bactericidal activity in MDR/XDR Pseudomonas aeruginosa isolate PA259-96918 harboring GyrA T83I mutant assessed as decrease in viable bacterial count at 1 ug/ml incubated for 8 hrs in presence of 1 ug/ml rifampicin by time kill curve assay; type: functional, organism-based
# In short: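 Time-kill assay against XDR P. aeruginosa PA259. Overnight culture adjusted to 0.5 McFarland in saline, diluted 1:50 in LB. Incubated at 37 °C for 24 h with rifampicin and adjuvant, alone or combined at various concentrations. Aliquots taken at intervals, serially diluted in PBS and plated on LB agar. Colonies counted after 20 h at 37 °C. Untreated cells as control.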
# [11] = system: Klebsiella pneumoniae; test: Synergistic antibacterial activity against Klebsiella pneumoniae 113250 assessed as fractional inhibitory concentration index in presence of minocycline incubated for 18 hrs by broth dilution method; type: functional
# In short: (§2)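 Checkerboard titration of the adjuvant against the antibiotic, run under the CLSI microdilution conditions (MHB, 5 × 10^5 CFU/mL, 18 h, 37 °C). Each agent's FIC is its MIC in combination divided by its MIC alone; FICI is the sum of the two FICs. FICI ≤0.5 was read as synergy, >0.5–4.0 as no interaction, and >4.0 as antagonism.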
# [12] = system: Acinetobacter baumannii; test: Synergistic antibacterial activity against multidrug-resistant Acinetobacter baumannii AB92247 assessed as fractional inhibitory concentration index in presence of minocycline incubated for 18 hrs by broth dilution method; type: functional
# [13] = system: Acinetobacter baumannii; test: Synergistic antibacterial activity against multidrug-resistant Acinetobacter baumannii AB110193 assessed as fractional inhibitory concentration index in presence of minocycline incubated for 18 hrs by broth dilution method; type: functional
# [14] = system: Pseudomonas aeruginosa; test: Potentiation of minocycline-induced antibacterial activity against wild type Pseudomonas aeruginosa PAO1 assessed as fold reduction in minocycline MIC at 4.1 uM incubated for 18 hrs by broth microdilution method; type: functional
# In short: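 Antibiotic MIC determined by CLSI broth microdilution (MHB, 5 × 10^5 CFU/mL, 18 h, 37 °C), once alone and once with a fixed concentration of the adjuvant. Potentiation is the ratio of the antibiotic MIC alone to its MIC in the presence of the adjuvant.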
# [15] = system: Pseudomonas aeruginosa; test: Antimicrobial activity against XDR Pseudomonas aeruginosa PA264 infected in Galleria mellonella larvae assessed as survival rate at 100 mg/kg administered 2 hrs post-inoculation measured after 18 hrs relative to control; type: functional
# In short: (§3)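 G. mellonella larvae were injected with ~5 CFU of P. aeruginosa PA264 (10 µL of 5 × 10^2 CFU/mL in PBS) and held 2 h at 37 °C. A single 10 µL injection followed: monotherapy or rifampicin + compound (25+25, 50+50 or 75+75 mg/kg), with PBS as control. Larvae kept at 37 °C were scored every 6 h to 24 h; dead = no response to touch. n = 30 (two runs of 15); Kaplan-Meier.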
# [16] = system: Pseudomonas aeruginosa; test: Antimicrobial activity against XDR Pseudomonas aeruginosa isolate PA264 infected in Galleria mellonella larvae assessed as survival rate at 75 mg/kg co-administered with 75 mg/kg rifampicin at 2 hrs post-inoculation measured after 18 hrs relative to control; type: functional; in short: as §3
# [17] = system: Acinetobacter baumannii; test: Synergistic antibacterial activity against multidrug-resistant Acinetobacter baumannii ATCC 17978 assessed as fractional inhibitory concentration index in presence of rifampicin incubated for 18 hrs by broth dilution method; type: functional
# [18] = system: Klebsiella pneumoniae; test: Synergistic antibacterial activity against Klebsiella pneumoniae 113254 assessed as fractional inhibitory concentration index in presence of rifampicin incubated for 18 hrs by broth dilution method; type: functional; in short: as §2
# [19] = Hemolytic activity against porcine erythrocytes assessed as hemoglobin release at 512 ug/ml incubated for 1 hr by spectrophotometric analysis relative to control; type: ADME, cell-based, Sus scrofa, Erythrocyte; conditions: pig, read-out: Activity
# In short: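 Porcine erythrocytes were washed three times in PBS and used at 3 × 10^8 cells/mL final. Compounds were serially diluted in PBS at twice the final concentration, mixed with an equal volume of cells, and incubated 1 h at 37 °C. After centrifugation (1000 g, 4 °C, 10 min), hemoglobin in the supernatant was read at 570 nm. Percent hemolysis was scaled between PBS (0%) and 0.1% Triton X-100 (100%).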
# [20] = system: Pseudomonas aeruginosa; test: Potentiation of moxifloxacin-induced antibacterial activity against MDR/XDR Pseudomonas aeruginosa isolate 91433 devoid of GyrA T83I mutant assessed as fold reduction in moxifloxacin MIC at 9 uM incubated for 18 hrs by broth microdilution method; type: functional; in short: as §1
# [21] = system: Pseudomonas aeruginosa; test: Potentiation of minocycline-induced antibacterial activity against MDR/XDR Pseudomonas aeruginosa isolate PA259-96918 harboring GyrA T83I mutant assessed as fold reduction in minocycline MIC at 9 uM incubated for 18 hrs by broth microdilution method; type: functional
smiles,measurement,setting,value
COc1c(N2C[C@@H]3CCCN(CCCCCCCCCCCCO[C@@H]4[C@@H](O)[C@H](N)C[C@H](N)[C@H]4O[C@H]4O[C@H](CN)[C@@H](O)C[C@H]4N)[C@@H]3C2)c(F)cc2c(=O)c(C(=O)O)cn(C3CC3)c12.Cl.Cl.Cl.Cl.Cl,MIC50,[1],0.06 µg/mL
same,fold change (FC),[2],32
same,fold change (FC),[3],128
same,fractional inhibitory concentration index (FICI),[4],>1
same,fractional inhibitory concentration index (FICI),[5],0.031 - 0.047
same,fold change (FC),[6],4
same,fractional inhibitory concentration index (FICI),[7],>1
same,fractional inhibitory concentration index (FICI),[8],0.031 - 0.047
Cl.Cl.Cl.Cl.Cl.NC[C@H]1O[C@H](O[C@H]2[C@H](OCCCCCCCCCCCCN3CCN(c4cc5c(cc4F)c(=O)c(C(=O)O)cn5C4CC4)CC3)[C@@H](O)[C@H](N)C[C@@H]2N)[C@H](N)C[C@@H]1O,fold change (FC),[9],>=256
same,Activity,[10],Active
same,fractional inhibitory concentration index (FICI),[11],0.504
same,fractional inhibitory concentration index (FICI),[12],0.531
same,fractional inhibitory concentration index (FICI),[13],>1
same,fold change (FC),[14],32
same,survival at 100 mg/kg,[15],0%
same,survival at 75 mg/kg,[16],87%
same,fractional inhibitory concentration index (FICI),[17],0.016
same,fractional inhibitory concentration index (FICI),[18],0.047
same,"hemolysis at 1 h, 512 ug/ml",[19],< 10%
Cl.Cl.Cl.Cl.Cl.Cl.NC[C@H]1O[C@H](O[C@H]2[C@H](OCCCCCCCCCCN3CCN(Cc4cccc5ccccc45)CC3)[C@@H](O)[C@H](N)C[C@@H]2N)[C@H](N)C[C@@H]1O,fold change (FC),[20],8
same,fold change (FC),[21],64
